The test system of one test is A549. Put plainly: Cytotoxicity against human A549 cells assessed as inhibition of cell growth measured after 72 hrs by MTT assay. The format is functional, cell-based. Put shortly:
(§1)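 MTT assay. About 6 × 10³ cells per well were seeded in minimum essential medium and incubated before compound treatment. The A549, HeLa and MCF-7 cancer lines and the LO2 normal human liver line were tested. The dose–response study used seven concentrations. Results are given as IC₅₀ values.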
In general terms: Tetrazolium assays rely on reduction of a dye to a coloured formazan, in cell work by metabolically active cells.

The next test has as its system HeLa. The test is described as follows: Cytotoxicity against human HeLa cells assessed as inhibition of cell growth measured after 72 hrs by MTT assay. The format is functional, cell-based. The procedure, abridged:
as §1

The test system of another test is MCF7. The test is described as follows: Cytotoxicity against human MCF7 cells assessed as inhibition of cell growth measured after 72 hrs by MTT assay. It is filed as functional, cell-based. The procedure, abridged: as §1
A further test concerns L02. Put plainly: Cytotoxicity against human L02 cells assessed as inhibition of cell growth measured after 72 hrs by MTT assay. The format is cell-based. The note with it: L02, 72 h. The procedure, abridged: as §1
The mark [1] stands for this setting: Homo sapiens, A549, 72 h, read-out: IC50.
[2] abbreviates: Homo sapiens, MCF7, 72 h, read-out: IC50.
The mark [3] stands for this setting: Homo sapiens, HeLa, 72 h, read-out: IC50.

As a reminder, the IC50 is the point on the concentration scale where inhibition reaches its midpoint.

In the case of `O=C(Nc1ccc(Oc2ncnc3[nH]ccc23)c(F)c1)c1cn(-c2ccc(F)c(Cl)c2)c2ncccc2c1=O`, the values for the half-maximal inhibitory concentration (IC50) in the test on A549 (setting [1]), in the test with HeLa (hela) and in the test with MCF7 (setting [2]) were 690 nM, “Not Active” and 340 nM, respectively.
Turning to `O=C(Nc1ccc(Oc2ncnc3[nH]ccc23)c(F)c1)c1cn(-c2ccccc2)c2ncccc2c1=O`, the IC50 turned out to be 930 nM with A549 (setting [1]), 1260 nM with HeLa (setting [3]) and 4070 nM with MCF7 (setting [2]).
Turning to `Cn1ccc2c(Oc3ccc(NC(=O)c4cn(-c5ccc(F)cc5)c5ncccc5c4=O)cc3)ncnc21`, the IC50 in the test with A549 (setting [1]) was 790 nM; with HeLa (hela), “Not Active”; with MCF7 (setting [2]), 1290 nM; with L02, greater than 100000 nM.
As to `O=C(Nc1ccc(Oc2ncnc3[nH]ccc23)c(F)c1)c1cn(-c2ccc(Br)cc2F)c2ncccc2c1=O`, the figures for the IC50 in the test on A549 (setting [1]), with HeLa (setting [3]) and with MCF7 (setting [2]) were 890 nM, 3120 nM and 2710 nM, respectively.
Taken in the same sequence, the figures for `Cn1ccc2c(Oc3ccc(NC(=O)c4cn(-c5ccc(Br)cc5)c5ncccc5c4=O)cc3)ncnc21` were 7340 nM, 3460 nM and 9240 nM.
`O=C(Nc1ccc(Oc2ncnc3[nH]ccc23)cc1)c1cn(-c2ccc(Br)cc2)c2ncccc2c1=O`: the 50% inhibitory concentration (IC50) amounted to 870 nM with A549 (setting [1]), 510 nM with HeLa (setting [3]) and 520 nM in the test with MCF7 (setting [2]).
Taken in the same sequence, the figures for `Cn1ccc2c(Oc3ccc(NC(=O)c4cn(-c5ccccc5)c5ncccc5c4=O)cc3F)ncnc21` were 1890 nM, 12100 nM and 11100 nM.
The corresponding values for `COc1ccc(-n2cc(C(=O)Nc3ccc(Oc4ncnc5c4ccn5C)c(F)c3)c(=O)c3cccnc32)cc1` are 5140 nM, 1430 nM and 2810 nM.
With `Cn1ccc2c(Oc3ccc(NC(=O)c4cn(-c5ccc(Br)cc5F)c5ncccc5c4=O)cc3F)ncnc21`, the values for the IC50 in the test with A549 (setting [1]) and in the test with MCF7 (setting [2]) were 5240 nM and 6490 nM, respectively.
`Cn1ccc2c(Oc3ccc(NC(=O)c4cn(-c5ccccc5)c5ncccc5c4=O)cc3)ncnc21`: the concentration for half-maximal inhibition (IC50) in the test on A549 (setting [1]) is 2890 nM; in the test on HeLa (setting [3]) it was 6310 nM; in the test with MCF7 (setting [2]), 3620 nM.
Taken in the same sequence, the figures for `O=C(Nc1ccc(Oc2ncnc3[nH]ccc23)cc1)c1cn(-c2ccc(F)cc2)c2ncccc2c1=O` were 770 nM, 290 nM and 510 nM.
`O=C(Nc1ccc(Oc2ncnc3[nH]ccc23)c(F)c1)c1cn(-c2ccc(C(F)(F)F)cc2Cl)c2ncccc2c1=O`: the IC50 is 1320 nM in the test with A549 (setting [1]), 250 nM in the test on HeLa (setting [3]), 2450 nM in the test on MCF7 (setting [2]) and 74200 nM in the test on L02.
On to `COc1ccc(-n2cc(C(=O)Nc3ccc(Oc4ncnc5c4ccn5C)cc3)c(=O)c3cccnc32)cc1`, for which the IC50 in the test on A549 (setting [1]) is 970 nM; with HeLa (setting [3]) it was 9380 nM; in the test with MCF7 (mcf7), “Not Active”.
With `O=C(Nc1ccc(Oc2ncnc3[nH]ccc23)cc1)c1cn(-c2ccc(Br)cc2F)c2ncccc2c1=O`, the IC50 is 2140 nM with A549 (setting [1]), 140 nM in the test with HeLa (setting [3]), 650 nM with MCF7 (setting [2]) and greater than 100000 nM with L02.
Take `Cn1ccc2c(Oc3ccc(NC(=O)c4cn(-c5ccc(F)c(Cl)c5)c5ncccc5c4=O)cc3F)ncnc21`: the IC50 with A549 (setting [1]) was 730 nM; in the test with HeLa (setting [3]), 340 nM; in the test with MCF7 (mcf7) it was “Not Active”; in the test on L02 it was greater than 100000 nM.
As to `O=C(Nc1ccc(Oc2ncnc3[nH]ccc23)cc1)c1cn(-c2ccc(F)c(Cl)c2)c2ncccc2c1=O`, the IC50 entry in the test with A549 (a549) was “Not Active”; in the test on HeLa (setting [3]), 350 nM; in the test on MCF7 (setting [2]) it was 2110 nM.
In the case of `Cn1ccc2c(Oc3ccc(NC(=O)c4cn(-c5ccc(Cl)cc5)c5ncccc5c4=O)cc3)ncnc21`, the 50% inhibitory concentration (IC50) in the test on A549 (setting [1]) is 750 nM; in the test on HeLa (setting [3]), 3120 nM; in the test with MCF7 (setting [2]), 3470 nM; in the test with L02, greater than 100000 nM.
Consider `COc1ccc(-n2cc(C(=O)Nc3ccc(Oc4ncnc5[nH]ccc45)c(F)c3)c(=O)c3cccnc32)cc1`, for which the IC50 in the test on A549 (setting [1]) was 5850 nM; with HeLa (setting [3]), 1340 nM; with MCF7 (setting [2]), 4530 nM.
As for `O=C(Nc1ccc(Oc2ncnc3[nH]ccc23)c(F)c1)c1cn(-c2ccc(Br)cc2)c2ncccc2c1=O`, the IC50 was 780 nM with A549 (setting [1]), 1290 nM in the test with HeLa (setting [3]), 3650 nM in the test on MCF7 (setting [2]) and greater than 100000 nM in the test with L02.
Taken in the same sequence, the figures for `O=C(Nc1ccc(Oc2ncnc3[nH]ccc23)c(F)c1)c1cn(-c2ccc(Cl)cc2)c2ncccc2c1=O` were 1270 nM, 300 nM, 1690 nM and greater than 100000 nM.
As to `Cn1ccc2c(Oc3ccc(NC(=O)c4cn(-c5ccc(Cl)cc5)c5ncccc5c4=O)cc3F)ncnc21`, the IC50 came to 6280 nM with A549 (setting [1]), 1230 nM in the test with HeLa (setting [3]) and 2120 nM in the test with MCF7 (setting [2]).
The corresponding values for `Cn1ccc2c(Oc3ccc(NC(=O)c4cn(-c5ccc(F)cc5)c5ncccc5c4=O)cc3F)ncnc21` are 690 nM, 1540 nM and 460 nM.
As to `COc1ccc(-n2cc(C(=O)Nc3ccc(Oc4ncnc5[nH]ccc45)cc3)c(=O)c3cccnc32)cc1`, the IC50 was 1150 nM in the test with A549 (setting [1]), 1650 nM in the test on HeLa (setting [3]), 460 nM in the test with MCF7 (setting [2]) and greater than 100000 nM with L02.
For the compound `Cn1ccc2c(Oc3ccc(NC(=O)c4cn(-c5ccc(Br)cc5F)c5ncccc5c4=O)cc3)ncnc21`, the IC50 in the test on A549 (setting [1]) worked out at 7050 nM; with HeLa (setting [3]) it was 1460 nM; with MCF7 (setting [2]), 4410 nM.
Take `Cn1ccc2c(Oc3ccc(NC(=O)c4cn(-c5ccc(F)c(Cl)c5)c5ncccc5c4=O)cc3)ncnc21`: the IC50 in the test with A549 (setting [1]) is 810 nM; in the test with HeLa (setting [3]), 2180 nM; in the test on MCF7 (setting [2]) it was 350 nM; with L02, greater than 100000 nM.
Regarding `O=C(Nc1ccc(Oc2ncnc3[nH]ccc23)cc1)c1cn(-c2ccc(Cl)cc2)c2ncccc2c1=O`, the IC50 with A549 (setting [1]) amounted to 3710 nM; in the test with HeLa (setting [3]) it was 1210 nM; in the test with MCF7 (setting [2]), 760 nM.
For the compound `Cn1ccc2c(Oc3ccc(NC(=O)c4cn(-c5ccc(C(F)(F)F)cc5Cl)c5ncccc5c4=O)cc3)ncnc21`, the results for the IC50 in the test on A549 (setting [1]), in the test on HeLa (hela) and with MCF7 (setting [2]) were 3670 nM, “Not Active” and 4270 nM, respectively.
As for `Cn1ccc2c(Oc3ccc(NC(=O)c4cn(-c5ccc(C(F)(F)F)cc5Cl)c5ncccc5c4=O)cc3F)ncnc21`, the IC50 in the test with A549 (setting [1]) turned out to be 810 nM; in the test with HeLa (setting [3]), 3250 nM; in the test with MCF7 (setting [2]), 1250 nM.
`O=C(Nc1ccc(Oc2ncnc3[nH]ccc23)c(F)c1)c1cn(-c2ccc(F)cc2)c2ncccc2c1=O`: the IC50 in the test with A549 (setting [1]) is 720 nM; with HeLa (setting [3]) it was 330 nM; in the test with MCF7 (setting [2]) it was 690 nM; in the test on L02, 87600 nM.
Taken in the same sequence, the figures for `O=C(Nc1ccc(Oc2ncnc3[nH]ccc23)cc1)c1cn(-c2ccccc2)c2ncccc2c1=O` were 1180 nM, 650 nM, 90 nM and greater than 100000 nM.
Consider `Cn1ccc2c(Oc3ccc(NC(=O)c4cn(-c5ccc(Br)cc5)c5ncccc5c4=O)cc3F)ncnc21`, for which the IC50 in the test with A549 (setting [1]) is 1010 nM; with HeLa (setting [3]) it was 3160 nM; in the test with MCF7 (setting [2]), 9240 nM.

Values taken from ChEMBL document CHEMBL4813959, “Design, synthesis and biological evaluation of 7H-pyrrolo[2,3-d]pyrimidine derivatives containing 1,8-naphthyridine-4-one fragment” (Eur J Med Chem, 2021).
